# Calls of active or inactive are those of the source. The rule behind the calls is not given here.
# Experiments:
# [1] = target: 26S proteasome (Homo sapiens) (UniProt Q99460+P49721+P20618+P28074+P28062+P28065+P28072+O00487+P25786+P25787+P25788+P25789+P28066+P60900+O14818+Q8TAA3+P40306+A5LHX3+P49720+P28070+Q99436+Q16186+P35998+P62191+P43686+P62333+P17980+P62195+Q13200+O43242+O00232+O00231+Q15008+P51665+Q9UNM6+P55036+P48556+P60896); assay: Inhibition of chymotrypsin-like enzyme activity of purified human 20S proteasome using Suc-Leu-Leu-Val-Tyr-AMC as substrate at 1 ug/ml by fluorescence method; type: protein-complex assay
# Procedure, shortened: (§1)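 Purified human 20S proteasome preincubated with compound for 15 min. Fluorogenic substrate Suc-Leu-Leu-Val-Tyr-AMC (50 µM) then added to read chymotrypsin-like activity.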
# RPMI-8226 [2] = assay: Cytotoxic activity against human RPMI8226 cells after 72 hrs by MTS assay; type: functional, cell-based; conditions: RPMI-8226, 72 h
# Procedure, shortened: (§2)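 100 µL cell suspension (10⁴ cells/well) seeded in 96-well plates; compound exposure 72 h, then MTS at 0.5 mg/mL final for 2–4 h. Absorbance read at 490 nm with 690 nm background subtraction. Growth inhibitory ratio = (A_control − A_sample)/A_control.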
# [3] = Cytotoxic activity against human NCI-H929 cells after 72 hrs by MTS assay; type: functional, cell-based; conditions: NCI-H929, 72 h; procedure, shortened: as §2
# 26S proteasome = assay: Inhibition of chymotrypsin-like enzyme activity of purified human 20S proteasome using Suc-Leu-Leu-Val-Tyr-AMC as substrate by fluorescence method; type: protein-complex assay; procedure, shortened: as §1
# RPMI-8226 [4] = assay: Induction of apoptosis human RPMI8226 cells assessed as PARP cleavage at 100 nM after 12 hrs by Western blot analysis; type: functional, cell-based
# Procedure, shortened: (§3)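 RPMI 8226 cells in 6-well plates exposed to compounds for 12 h; DMSO as vehicle control. Cells rinsed twice in ice-cold PBS and lysed in 1× SDS loading buffer. Lysates run on 10% SDS–PAGE and transferred to PVDF. Blocked 1 h in 5% milk, primary antibodies 2 h, secondary 1 h, ECL detection. Probed for poly-ubiquitin, PARP, cleaved PARP, β-actin.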
# RPMI-8226 [5] = assay: Induction of apoptosis human RPMI8226 cells assessed as accumulation of poly-ubiquitin at 100 nM after 12 hrs by Western blot analysis; type: functional, cell-based; procedure, shortened: as §3
Structure (SMILES),inhibition [1] [%],IC50 (RPMI-8226 [2]) [nM],IC50 [3] [nM],IC50 (26S proteasome) [nM],other results
CC(C)C[C@H](NC(=O)[C@H](Cc1ccccc1)NC(=O)CC(NC(=O)c1ccco1)c1ccccc1)C(=O)[C@@]1(C)CO1 (some centres undefined),42.3,–,–,–,–
CC(C)C[C@H](NC(=O)CC(NC(=O)[C@H](Cc1ccccc1)NC(=O)c1cccnc1)c1ccccc1)C(=O)[C@@]1(C)CO1 (some centres undefined),0.48,–,–,–,–
CC(C)C[C@H](NC(=O)c1ccccc1)C(=O)NC(CC(=O)N[C@@H](Cc1ccccc1)C(=O)[C@@]1(C)CO1)c1ccccc1 (some centres undefined),1.56,–,–,–,–
CC(C)C[C@H](NC(=O)[C@H](Cc1ccccc1)NC(=O)CC(NC(=O)c1cnccn1)c1ccccc1)C(=O)[C@@]1(C)CO1 (some centres undefined),48.6,–,–,–,–
CC(C)C[C@H](NC(=O)c1cnccn1)C(=O)NC(CC(=O)N[C@@H](CC(C)C)C(=O)[C@@]1(C)CO1)c1ccccc1 (some centres undefined),9.01,–,–,–,–
CC(C)C[C@H](NC(=O)c1cccnc1)C(=O)NC(CC(=O)N[C@@H](CC(C)C)C(=O)[C@@]1(C)CO1)c1ccccc1 (some centres undefined),0.84,–,–,–,–
CC(C)C[C@H](NC(=O)CC(NC(=O)[C@H](Cc1ccccc1)NC(=O)c1ccccc1)c1ccccc1)C(=O)[C@@]1(C)CO1 (some centres undefined),0.3,–,–,–,–
CC(C)C[C@H](NC(=O)[C@H](CCc1ccccc1)NC(=O)CN1CCOCC1)C(=O)N[C@@H](Cc1ccccc1)C(=O)N[C@@H](CC(C)C)C(=O)[C@@]1(C)CO1 [CARFILZOMIB],–,13.2,21.3,–,–
CC(C)C[C@H](NC(=O)[C@H](Cc1ccccc1)NC(=O)CC(NC(=O)c1cccs1)c1ccccc1)C(=O)[C@@]1(C)CO1 (some centres undefined),62.5,–,–,950,–
CC(C)C[C@H](NC(=O)c1ccccc1)C(=O)NC(CC(=O)N[C@@H](CC(C)C)C(=O)[C@@]1(C)CO1)c1ccccc1 (some centres undefined),6.42,–,–,–,–
COc1ccc(C(=O)N[C@@H](CC(C)C)C(=O)NC(CC(=O)N[C@@H](Cc2ccccc2)C(=O)[C@@]2(C)CO2)c2ccccc2)cc1 (some centres undefined),0.39,–,–,–,–
CC(C)C[C@H](NC(=O)[C@H](Cc1ccccc1)NC(=O)CC(NC(=O)c1ccccc1)c1ccccc1)C(=O)[C@@]1(C)CO1 (some centres undefined),88.5,1680,2690,440,–
CC(C)C[C@H](NC(=O)CC(NC(=O)[C@H](Cc1ccccc1)NC(=O)c1ccc(F)cc1)c1ccccc1)C(=O)[C@@]1(C)CO1 (some centres undefined),0.37,–,–,–,–
COc1ccc(C(=O)N[C@@H](CC(C)C)C(=O)NC(CC(=O)N[C@@H](CC(C)C)C(=O)[C@@]2(C)CO2)c2ccccc2)cc1 (some centres undefined),0.56,–,–,–,–
CC(C)C[C@H](NC(=O)[C@H](Cc1ccccc1)NC(=O)CC(NC(=O)c1ccc(C(F)(F)F)cc1)c1ccccc1)C(=O)[C@@]1(C)CO1 (some centres undefined),76,320,960,220,–
CC(C)C[C@H](NC(=O)c1cccnc1)C(=O)NC(CC(=O)N[C@@H](Cc1ccccc1)C(=O)[C@@]1(C)CO1)c1ccccc1 (some centres undefined),3.16,–,–,–,–
COc1ccc(C(=O)N[C@@H](Cc2ccccc2)C(=O)NC(CC(=O)N[C@@H](CC(C)C)C(=O)[C@@]2(C)CO2)c2ccccc2)cc1 (some centres undefined),0.3,–,–,–,Activity (RPMI-8226 [4]): inactive; Activity (RPMI-8226 [5]): inactive

Structure (SMILES),inhibition [1] [%],IC50 (RPMI-8226 [2]) [nM],IC50 [3] [nM],IC50 (26S proteasome) [nM],other results
CC(C)C[C@H](NC(=O)[C@H](Cc1ccccc1)NC(=O)CC(NC(=O)c1cccnc1)c1ccccc1)C(=O)[C@@]1(C)CO1 (some centres undefined),85.8,4730,8700,340,–
CC(C)C[C@H](NC(=O)[C@H](Cc1ccccc1)NC(=O)C[C@@H](NC(=O)c1ccc(C(F)(F)F)cc1)c1ccccc1)C(=O)[C@@]1(C)CO1,84.4,340,230,170,–
CC(C)C[C@H](NC(=O)[C@H](Cc1ccccc1)NC(=O)C[C@@H](NC(=O)c1ccc2ccccc2c1)c1ccccc1)C(=O)[C@@]1(C)CO1,86.1,230,170,110,Activity (RPMI-8226 [4]): Active; Activity (RPMI-8226 [5]): Active
CC(C)C[C@H](NC(=O)[C@H](Cc1ccccc1)NC(=O)C[C@H](NC(=O)c1ccc(C(F)(F)F)cc1)c1ccccc1)C(=O)[C@@]1(C)CO1,25.6,–,–,–,–
CC(C)C[C@H](NC(=O)[C@H](Cc1ccccc1)NC(=O)c1cnccn1)B(O)O [BORTEZOMIB],–,7.96,10.8,–,–
CC(C)C[C@H](NC(=O)c1ccc(F)cc1)C(=O)NC(CC(=O)N[C@@H](Cc1ccccc1)C(=O)[C@@]1(C)CO1)c1ccccc1 (some centres undefined),1.43,–,–,–,–
COc1ccc(C(=O)NC(CC(=O)N[C@@H](Cc2ccccc2)C(=O)N[C@@H](CC(C)C)C(=O)[C@@]2(C)CO2)c2ccccc2)cc1 (some centres undefined),84.1,1160,1350,340,–
CC(C)C[C@H](NC(=O)[C@H](Cc1ccccc1)NC(=O)C[C@H](NC(=O)c1ccc2ccccc2c1)c1ccccc1)C(=O)[C@@]1(C)CO1,11.8,–,–,–,–
CC(C)C[C@H](NC(=O)c1cnccn1)C(=O)NC(CC(=O)N[C@@H](Cc1ccccc1)C(=O)[C@@]1(C)CO1)c1ccccc1 (some centres undefined),8.7,–,–,–,–
CC(C)C[C@H](NC(=O)[C@H](Cc1ccccc1)NC(=O)CC(NC(=O)c1ccc(F)cc1)c1ccccc1)C(=O)[C@@]1(C)CO1 (some centres undefined),87.7,1550,2370,380,–
CC(C)C[C@H](NC(=O)CC(NC(=O)[C@H](Cc1ccccc1)NC(=O)c1cnccn1)c1ccccc1)C(=O)[C@@]1(C)CO1 (some centres undefined),1.51,–,–,–,–
CC(C)C[C@H](NC(=O)c1ccc(F)cc1)C(=O)NC(CC(=O)N[C@@H](CC(C)C)C(=O)[C@@]1(C)CO1)c1ccccc1 (some centres undefined),5.46,–,–,–,–
CC(C)C[C@H](NC(=O)[C@H](Cc1ccccc1)NC(=O)CC(NC(=O)CN1CCOCC1)c1ccccc1)C(=O)[C@@]1(C)CO1 (some centres undefined),40,–,–,–,–
CC(C)C[C@H](NC(=O)[C@H](Cc1ccccc1)NC(=O)CC(NC(=O)c1ccc2ccccc2c1)c1ccccc1)C(=O)[C@@]1(C)CO1 (some centres undefined),74.8,420,700,190,–
CC(C)C[C@H](NC(=O)[C@H](Cc1ccccc1)NC(=O)CC(NC(=O)c1ccc(C#N)cc1)c1ccccc1)C(=O)[C@@]1(C)CO1 (some centres undefined),72,410,610,360,–
CC(C)C[C@H](NC(=O)[C@H](Cc1ccccc1)NC(=O)CC(NC(=O)C1CCOCC1)c1ccccc1)C(=O)[C@@]1(C)CO1 (some centres undefined),69.5,–,–,630,–
CC(C)C[C@H](NC(=O)[C@H](Cc1ccccc1)NC(=O)CC(NC(=O)c1ccc(-c2ccccc2)cc1)c1ccccc1)C(=O)[C@@]1(C)CO1 (some centres undefined),47.3,–,–,–,–

# From ChEMBL document CHEMBL3259806, “Design, synthesis and biological evaluation of novel tripeptidyl epoxyketone derivatives constructed from β-amino acid as proteasome inhibitors” (Bioorg Med Chem, 2014)
